# Assay outcomes from PubChem BioAssay.
# This is a sample that favours compounds with a hit; in the whole collection about 4.9% have one here.
# STAT1 activator: STAT1 signaling activators, primary screen, cell-based, HTS, luciferase reporter. NIH 3T3 STAT1-luciferase reporter, IFN-gamma, luminescence; 100% = IFN-gamma alone, no compound. activation (% of control), % at 5.5 µM. actives 2.6% (n = 200,000). AID 932, 2007;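 active = activation above the screen-wide mean activation plus 3 SD, cut at about 130% in these data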;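 note: raw ratio to IFN-gamma control signal so 100% means no change and 0% no light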
# STAT1 blocker: STAT1 signaling inhibitors, primary screen, cell-based, HTS, luciferase reporter. actives 0.35% (n = 200,000). NIH 3T3 STAT1-luciferase reporter, IFN-gamma, luminescence. AID 920, 2007. inhibition, % at 5.5 µM;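 active = inhibition above a set limit, the mean inhibition across all tested compounds plus 3 SD, cut at about 34% in these data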;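 note: 0% = IFN-gamma with DMSO and 100% = IFN-gamma with 300 µM nifuroxazide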
# STAT3 act: IL-6 driven STAT3 reporter potentiators, primary screen, U3A cells, luciferase, luminescence, MLSCN library; IL-6 STAT3-luciferase reporter; 100% = signal with IL-6 EC80 alone; activation (% of control), % at 5.6 µM; actives 0.91% (n = 190,000);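 active = activation above the screen-wide mean of compound activation plus 3 SD, cut at about 130% in these data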;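 note: 0% = background luminescence of wells with medium and substrate only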
#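 Material: human STAT1-deficient U3A cells with stable STAT3-luciferase reporter / Probe or stimulus: IL-6 stimulus at 33 ng/mL final / Schedule: 1 h compound pre-exposure, 6 h IL-6 stimulation, 37 °C / Technique: luminescence / Read-out basis: percent of IL-6-only median luminescence / Control set: IL-6-only high control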
# STAT3 inh-1: IL-6 driven STAT3 reporter inhibitors, primary screen, U3A cells, luciferase, luminescence, MLSCN library. inhibition, % at 5.5 µM. actives 0.89% (n = 190,000). IL-6 STAT3-luciferase reporter; host cell line lacks STAT1. AID 862, 2007;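 active = inhibition above the mean inhibition across all screened compounds plus 3 SD, cut at about 44% in these data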;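 note: 0% = DMSO only wells and 100% = 100 µM nifuroxazide control wells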
# APP 5'UTR act: activators of APP 5'UTR luciferase reporter, primary screen, SH-SY5Y cells; activation, % at 2 µM; actives 1% (n = 190,000); SH-SY5Y APP 5'UTR luciferase reporter, luminescence; zero percent = DMSO vehicle wells;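 active = activation above a set limit, based on mean plus 3 SD of controls, cut at about 140% in these data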
# NF-kB neuron act: activators of NF-kB expression in neurons, primary screen, cell-based, HTS. human neuronal cells, NF-kB reporter expression; active compounds read high. fold change at 12.5 µM. actives 1.6% (n = 190,000); in the data active = fold change above about 3.3
# STAT3 inh-2: STAT3 reporter inhibitors, retest of hits, confirmation, U3A cells, luciferase, luminescence; inhibition, % at 5.7 µM; shares compounds with STAT3 inh-1; IL-6 STAT3 luciferase reporter; cell line lacks STAT1; actives 45% (n = 1,200);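 active = inhibition above the hit cutoff computed for the primary STAT3 screen, cut at about 44% in these data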;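 note: 0% = IL-6 plus DMSO and 100% = IL-6 plus nifuroxazide control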
# NFkB inh 2: NF-kB reporter inhibitors in human cells, confirmation, counter-screen for STAT3 inhibitor project, cell-based, HEK293T, luciferase, TNF-alpha stimulus; shares compounds with STAT3 inh-1; TNF-alpha induced; inhibition, % at 5.7 µM; actives 36% (n = 1,200); AID 1308, 2008;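 active = inhibition above the mean of solvent-only control wells plus 3 SD, cutoff set per campaign, cut at about 13% in these data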;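 note: 0% = TNF-alpha with DMSO and 100% = TNF-alpha with MG high control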
# STAT1 inh 2: STAT1 reporter inhibitors, IFN-gamma induced, confirmation, counter-screen for STAT3 inhibitor project, cell-based, NIH 3T3, luciferase luminescence. NIH 3T3 STAT1-luciferase reporter. actives 27% (n = 1,200). AID 1317, 2008. inhibition, % at 5.7 µM. shares compounds with STAT3 inh-1;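 active = inhibition above the mean plus 3 SD of solvent-only control wells, limit set per screening run, cut at about 16% in these data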;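 note: 0% = DMSO with IFN-gamma and 100% = nifuroxazide control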
# Active calls of the source: *; . = no result given.
SMILES,STAT1 activator,STAT1 blocker,STAT3 act,STAT3 inh-1,APP 5'UTR act,NF-kB neuron act,STAT3 inh-2,NFkB inh 2,STAT1 inh 2
CCCN(CCC)C(=O)C[n+]1cccc(/C=N/O)c1,94,6,95,9,-1,0.93,.,.,.
c1c2c(cc3sc(N4CCOCC4)nc13)OCO2,118,-20,86,22,92,3.2,.,.,.
CN(CC(=O)Nc1ccncc1)S(=O)(=O)c1ccc(Br)cc1,96,5,90,16,-20,0.98,.,.,.
CCN1C(=O)/C(=c2/s/c(=C3\SC(C)=C(C)N3CC)c(=O)n2CC)N(c2ccccc2)C1=S,87,10,87,19,-22,.,.,.,.
O=C(N/N=C/c1cccs1)c1cncc(Br)c1,105,-5,95,10,6,1.4,.,.,.
O=C(c1cccc2ccccc12)C1CCCN(C(=O)CCCn2cncn2)C1 (centres undefined),99,-1,97,7,-6,1.3,.,.,.
CCOc1ccc(-n2c(-c3ccccc3)c[n+]3c2CCCCC3)cc1,74,29,37,74*,12,0.52,76*,2,24*
CN(C)S(=O)(=O)Oc1cccc(C(=O)Nc2ccc(Cl)cc2)c1,109,-10,48,71*,141*,5.3*,56*,-11,-50
CNC(=O)c1ccc(=O)n(Cc2cccc(C(F)(F)F)c2)c1,103,-4,101,1,1,1.1,.,.,.
Cc1nc2ccc(NS(=O)(=O)c3ccc4c(c3)OCCO4)cc2s1,78,24,41,71*,11,0.82,67*,26*,28*
CN(C)[C@@H]1CCC[C@@H]1OC(=O)C(c1ccccc1)c1ccccc1,95,6,99,3,-6,1.2,.,.,.
O=C(/C=C/Nc1ccc(F)cc1Br)c1ccccc1,84,18,27,86*,149*,1.6,76*,62*,33*
O=C(Nc1ccc(Oc2ccccc2)cc1)C1CCN(c2c3c(nc4ncnn24)CCC3)CC1,81,21,61,52*,11,0.37,47*,-4,11
Cc1nc2sc(-c3ccccc3)cc2c(=O)[nH]1,77,25,45,69*,157*,3.5*,35,-1,-42
O=C(O)c1ccc(-c2ccccc2Cl)o1,98,3,100,2,0,0.96,.,.,.
Cc1ccc(-n2nnnc2SCn2nnc3ccccc3c2=O)c(C)c1,81,21,58,53*,21,0.87,53*,5,15
COc1ccc(-c2cc(C(=O)Nc3cc(C)n(Cc4ccc(Cl)cc4)n3)no2)cc1OC,88,13,38,74*,-6,0.71,71*,29*,2
CCOC(=O)c1cc(C(=O)OCC)cc(-n2cc(O)c(C(=O)OCC)n2)c1,87,14,88,18,-7,0.7,.,.,.
Cc1ccc(NC2=Nc3ccccc3CC2)cc1,95,5,67,44*,179*,3.7*,32,-10,-62
CCOc1ncccc1C(=O)OCC(=O)Nc1ccc(-c2nc3ccc(C)cc3s2)cc1,117,-19,39,72*,164*,3.5*,46*,-20,-25
CCC(C)NS(=O)(=O)c1ccc(-c2csnn2)s1 (centres undefined),99,1,102,2,4,0.99,.,.,.
COC(=O)c1cnn(C(=O)c2cc(OC)ccc2Br)c1N,104,-4,102,5,15,1.3,.,.,.
O=C1NC2(CCCCC2)Cc2ccccc21,97,3,99,5,-7,0.97,.,.,.
N#Cc1c(/N=C/c2cccs2)sc2c1CCCCC2,120,-21,45,67*,148*,1.1,21,-24,-121
COC(=O)c1ccc(OC(=O)c2ccccn2)cc1,104,-4,102,4,-8,1.1,.,.,.
SMILES,STAT1 activator,STAT1 blocker,STAT3 act,STAT3 inh-1,APP 5'UTR act,NF-kB neuron act,STAT3 inh-2,NFkB inh 2,STAT1 inh 2
CCC(=O)c1ccc(OCc2ccc(C(=O)c3ccccc3)cc2)cc1,73,27,62,50*,-2,0.87,43,8,19*
CCCOc1ccc(/C=N/NC(=S)Nc2ccccc2[N+](=O)[O-])c(O)c1,98,3,24,92*,-47,0.64,48*,-11,-8
NC(=O)c1cnn(-c2ccc3ccccc3c2)c1N,114,-17,115,-10,23,1.1,.,.,.
Cc1cc(NC(=O)COC(=O)C2CCC2)no1,104,-5,106,-5,-18,1.2,.,.,.
O=C(COC(=O)c1ccc(O)cc1)Nc1ccc(Cl)cc1,99,-3,117,-16,-1,1.3,.,.,.
COc1cc(NS(=O)(=O)c2ccc(Nc3nc(-c4ccccc4)cs3)cc2)nc(OC)n1,103,-4,95,5,-5,1.1,.,.,.
COc1ccc(O)c(C(=O)CC(=O)c2ccc(F)cc2)c1,110,-11,35,77*,149*,2.3,27,-10,-112
Cn1c(=O)[nH]c(=O)c2c1nc(N1CCOCC1)n2CCSc1nc2ccccc2[nH]1,97,4,93,12,2,1,.,.,.
COC(CN1C(=O)C(=O)/C(=C(/O)c2ccccc2)C1c1ccccn1)OC (centres undefined),100,-2,107,-3,20,1.3,.,.,.
Cc1nc(NC2=NCN(CC3CCCO3)CN2)nc2ccccc12 (centres undefined),94,7,101,5,-4,.,.,.,.
Cc1ccc(-c2nc(NC(=O)c3nn(C)cc3[N+](=O)[O-])sc2C)cc1,67,36*,57,54*,-95,0.21,24,15*,4
CC(C)C(NC(=O)c1ccc(C(C)(C)C)cc1)C(=O)OCC(=O)NC(=O)Cc1ccccc1 (centres undefined),100,0,107,-6,7,1.3,.,.,.
Cc1ccc(-c2nc3cc(C)ccc3o2)cc1,71,32,34,84*,175*,1.6,38,40*,3
Clc1ccc(C2=Nn3c(nnc3-c3cccs3)SC2)cc1,98,-2,84,21,-5,1.2,.,.,.
